# Screening results (PubChem BioAssay)
# Most compounds without a hit are left out; they make up all but 9.4% or so of the library.
# CSC inhib – blocks cancer stem cells | cancer stem cell-like cells viability, luminescence | inhibition, % at 7.5 µM | actives 1.1% (n = 300,000) | AID 2717; in the data active means inhibition above about 75%; tested in HMLE shEcad cells
# L major viab – reduces viability of Leishmania major promastigotes. resazurin fluorescence viability. inhibition, % at 10 µM. actives 9% (n = 200,000); in the data active means inhibition above about 50%;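 further: promastigotes grown with compound for 44 hours at 28 °C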
# T cruzi inh – blocks replication of Trypanosoma cruzi | inhibition, % (test concentration not listed) | actives 1.4% (n = 300,000) | T. cruzi beta-gal in NIH3T3, luminescence, 90 h;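 active means mean inhibition across valid replicates above about 55%, limit read from the data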;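 further: signal also drops with host cell toxicity which is not excluded here; higher percent means less beta-gal luminescence so fewer parasites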
#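 Assay system: NIH/3T3 fibroblasts plus reporter T. cruzi. Amount: NIH/3T3 cells, 5,000 per well. Buffer or medium: DMEM, 2% fetal bovine serum. Doses: compound pinned at 50 nL/well, DMSO. Schedule: ≥90 h infection period, 3 h prior cell attachment. Signal: luminescent β-galactosidase signal after 60 min lysis. Read-out: parasite load inhibition, %.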
# SKKanGAS inh – inhibitors of SKKanGAS S. pyogenes growth in kanamycin (SK-promoter or general growth effect); AID 1662; actives 1.3% (n = 300,000); BacTiter-Glo, 6 h; inhibition, % at 7.5 µM;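 active means mean replicate score, as percent of positive control median, at least 50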;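 further: strain carries kanamycin resistance gene driven by streptokinase promoter and grows in 40 µg/ml kanamycin; loss of luminescence reflects streptokinase promoter inhibition or plain growth inhibition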
# Beta cell apopt – blocks beta cell apoptosis. AID 435005. protection from apoptosis, % (test concentration not listed). actives 0.8% (n = 300,000). INS-1E cytokine-induced death, ATP luminescence, 48 h; percent of positive-control rescue, neutral wells zero;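 active means Every replicate reaches about 75%, or at least half do and their mean reaches it too, limit read from the data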;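 further: higher means more ATP so stronger rescue from cytokine killing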
# Mdm2-MdmX inh – inhibitors of human Mdm2/MdmX interaction; O15151+Q00987; actives 3% (n = 330,000); SaOS-2 split-luciferase Mdm2/MdmX complementation, luminescence; inhibition, % at 8 µM;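 active means inhibition of at least 50% at 8 µM in the primary screen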
# Target sequence (O15151 whole entry, looked up): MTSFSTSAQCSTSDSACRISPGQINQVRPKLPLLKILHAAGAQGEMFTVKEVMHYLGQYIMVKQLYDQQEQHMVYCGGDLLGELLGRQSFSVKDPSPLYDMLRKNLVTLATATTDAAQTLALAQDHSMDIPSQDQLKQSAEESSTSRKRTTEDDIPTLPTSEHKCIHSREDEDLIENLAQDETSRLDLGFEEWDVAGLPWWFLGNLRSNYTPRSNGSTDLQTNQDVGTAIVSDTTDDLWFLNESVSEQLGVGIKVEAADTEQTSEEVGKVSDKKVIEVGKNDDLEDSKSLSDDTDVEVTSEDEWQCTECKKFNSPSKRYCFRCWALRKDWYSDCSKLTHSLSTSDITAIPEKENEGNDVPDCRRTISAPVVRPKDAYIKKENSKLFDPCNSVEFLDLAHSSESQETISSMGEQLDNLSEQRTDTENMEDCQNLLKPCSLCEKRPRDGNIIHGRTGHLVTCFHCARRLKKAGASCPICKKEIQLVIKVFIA
# Target sequence (Q00987 whole entry, looked up): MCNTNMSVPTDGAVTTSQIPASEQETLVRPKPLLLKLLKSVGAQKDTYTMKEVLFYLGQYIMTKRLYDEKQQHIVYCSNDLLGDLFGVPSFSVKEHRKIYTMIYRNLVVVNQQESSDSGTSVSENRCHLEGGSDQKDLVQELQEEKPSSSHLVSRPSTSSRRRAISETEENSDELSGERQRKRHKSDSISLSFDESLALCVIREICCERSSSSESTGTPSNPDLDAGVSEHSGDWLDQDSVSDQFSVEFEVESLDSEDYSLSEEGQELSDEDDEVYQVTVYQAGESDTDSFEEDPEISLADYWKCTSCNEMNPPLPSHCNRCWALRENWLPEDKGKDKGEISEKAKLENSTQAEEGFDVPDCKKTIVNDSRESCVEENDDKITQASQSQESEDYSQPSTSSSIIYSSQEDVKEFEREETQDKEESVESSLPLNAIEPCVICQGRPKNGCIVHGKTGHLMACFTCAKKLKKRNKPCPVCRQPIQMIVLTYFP
# A number is an active result; i = inactive; nt = no result given.
SMILES,CSC inhib,L major viab,T cruzi inh,SKKanGAS inh,Beta cell apopt,Mdm2-MdmX inh
O=C(NCCN1CCCC1)c1ccccc1Cl,i,i,i,i,i,i
CC(OCCN1CCCC1)(c1ccc(F)cc1)c1ccc(F)cc1,i,100,i,i,i,i
COc1ccc(-n2cnnc2SCC(=O)Nc2cccc(S(=O)(=O)N3CCCCC3)c2)cc1,i,i,i,i,i,i
O=C(O)CN(c1cccc(C(F)(F)F)c1)S(=O)(=O)c1ccccc1,i,i,i,i,i,i
C(=C\c1nc(N2CCCCCC2)c2ccccc2n1)/c1ccccc1,79,86,i,i,109,i
O=C(CCC(=O)Nc1ccc(Cl)cc1Cl)N/N=C/c1ccc([N+](=O)[O-])o1,i,100.7,59.9,i,107.4,i
COc1ccc(-c2ncncc2-c2ccc(Cl)cc2)c(O)c1,i,nt,i,i,i,i
Cc1cc(C)c2sc(NC(=O)c3ccc([N+](=O)[O-])o3)nc2c1,92,nt,59,i,i,i
CCOC(=O)/C(=C/C=C1\Sc2cc(OCC)c(OCC)cc2N1CC)C(C)=O,i,67.7,i,i,i,i
COc1ccc(-n2c3c(c(=O)[nH]c2=O)C(C(F)(F)F)(C(F)(F)F)N=C(CC(C)C)N3)cc1,i,i,i,i,i,i
Cc1ccc(C)c2[nH]c(=O)c(C(c3nnnn3Cc3ccco3)N3CCc4ccccc4C3)cc12 (stereo unspecified),i,93.7,i,i,i,i
COc1cc2cc(/C=C/C(=O)c3ccco3)c(Cl)nc2cc1OC,i,76,i,i,i,i
Cc1ccccc1NC(=S)N(C)Cc1cn(C)c2ccccc12,i,63.1,i,i,i,i
CCCCc1nnc(NC(=O)CCS(=O)(=O)Cc2ccccc2)s1,i,nt,i,i,i,i
O=C(NCc1ccccc1Cl)c1ccccc1CCc1ccccc1,i,53.7,i,i,i,i
CCOC(=O)C1(CCCc2ccccc2)CCN(C(=O)CSC)CC1,i,nt,i,i,i,i
CN(C)CCCn1c(-c2ccccc2)nc(=S)c2c1CCCC2,nt,i,59,i,i,i
CCc1nnc(NS(=O)(=O)c2ccc(NC(=S)NC(=O)c3ccc(OC)c(OC)c3)cc2)s1,i,i,i,i,i,i
CCOc1ccc(S(=O)(=O)NCc2cccnc2)cc1,i,nt,i,i,nt,i
Cc1ccccc1-n1ncc2c1CC(C)(C)CC2NC(=O)C1=CC(=O)CC(C)(C)O1 (stereo unspecified),i,nt,i,i,i,i
Cc1ccc(CNC(=O)CCS(=O)(=O)c2ccc3c(c2)NC(=O)CS3)cc1,i,nt,i,i,i,i
CCCCC(=O)Nc1nnc(CCOC)s1,i,i,i,i,i,i
N#C/C(=C\c1c[nH]c2ccccc12)C(N)=O,i,nt,i,i,i,i
O=C(/C=C\c1ccccc1)Nc1ccc(NC(=O)c2ccco2)cc1,i,i,i,i,i,i
Cc1cccc(N(CC(=O)NC2CCCC2)C(=O)c2cc3cc4cccc(C)c4nc3s2)c1C,i,i,57.0,i,i,i
SMILES,CSC inhib,L major viab,T cruzi inh,SKKanGAS inh,Beta cell apopt,Mdm2-MdmX inh
Cc1[nH]nc(-c2ccc(OCc3cnn(-c4ccccc4)c3)cc2O)c1Oc1ccc(F)cc1,i,i,i,i,i,i
CN1CCN(c2ccc([N+](=O)[O-])cc2C(=O)c2ccccc2)CC1,i,56,i,i,i,i
O=C(Nc1nc2c(s1)CCCC2)c1nn(Cc2ccccc2)c(=O)c2ccccc12,i,i,i,i,i,i
COc1ccc(/C=C/C(=O)N2c3ccccc3Sc3ccc(C(F)(F)F)cc32)cc1,i,i,57.1,i,i,i
CCCCN(C)CCCNC(=O)c1cc(-c2cccnc2)nc2ccccc12,i,nt,i,i,i,i
CCc1ccc(S(=O)(=O)ON2C(=O)c3ccccc3C2=O)cc1,nt,i,i,i,nt,i
COC(=O)c1cc(-c2ccccc2)c2c(=O)n(C)c(=O)n(C)c2n1,nt,i,nt,nt,nt,nt
CCOC(=O)C1=C(COC(=O)/C=C/c2cccc(F)c2)NC(=O)NC1C (stereo unspecified),nt,nt,nt,nt,i,i
CC(=O)Oc1c(/C=C(\C#N)C(N)=O)[nH]c2ccccc12,nt,96,i,i,nt,nt
CCOC(=O)N1CCN(C(=O)c2cn(CC)c3ccc(S(=O)(=O)N4CCOCC4)cc3c2=O)CC1,i,nt,i,i,i,i
COCc1ccc(CN2CCC(n3nccc3NC(=O)CCCc3ccccc3)CC2)o1,i,nt,i,i,i,i
Cn1cnnc1SCC(=O)NC1CCCN(Cc2ccc(Cl)cc2)C1 (stereo unspecified),i,nt,i,i,i,i
CCOc1ccc(CNc2ncc(-c3ccccc3)n2C)cc1,i,nt,i,i,i,i
COc1ccc(Cl)cc1NC(=O)CNc1ccccc1CN(C)C1CCCCC1,i,95.7,i,i,i,i
COc1cccc(CN(C)C(=O)c2cc(COc3c(F)cccc3F)on2)c1,i,i,i,i,i,i
Oc1c(Br)cc(Br)cc1/C=N/NC(=S)N[C@H]1CC2C=CC1C2 (stereo partly specified),102,nt,i,120,i,i
O=C(NCc1cccnc1)c1ccc(CN2CCc3ccccc3C2)cc1,i,63,i,i,i,i
Cc1nc2nc(C)c(CCC(=O)N3CCN(c4ccccn4)CC3)c(C)n2n1,i,i,i,i,i,i
CC(=O)CCc1ccc(OCCCCN2CCC(Cc3ccccc3)CC2)cc1,i,94,i,i,i,i
CC1(C)CC(N2CCN(c3ccccc3)CC2)=CC(=[N+]2CCCC2)C1,i,99,68,i,97,i
CCN1C(=O)C(CC(=O)Nc2ccc(OC)cc2)N(CCCN2CCN(c3ccc(OC)cc3)CC2)C1=S (stereo unspecified),i,72,i,i,i,i
O=C(NCCCn1ccnc1)Nc1ccc(Cl)cc1,nt,53,i,i,i,i
CN1CCN(Cc2c(O)ccc3c(=O)c(Oc4ccccc4Cl)c(C(F)(F)F)oc23)CC1,i,99,i,i,i,i
CCOC(=O)CN1C=C(c2ccc3ccccc3n2)C(C[N+](=O)[O-])c2ccccc21 (stereo unspecified),i,99,nt,i,i,i
O=C(NNC(=O)c1cccnc1)NC1CCCCC1,i,i,i,i,i,i
SMILES,CSC inhib,L major viab,T cruzi inh,SKKanGAS inh,Beta cell apopt,Mdm2-MdmX inh
COc1ccccc1NC(=O)CSc1nnc2ccc(-c3ccccn3)nn12,nt,nt,i,i,i,i
O=C(NC(=S)Nc1ccc(N2CCOCC2)c(Cl)c1)c1cncc(Br)c1,i,82.4,i,70.8,i,i
CSCCC(NC(=O)c1cccc(S(=O)(=O)N2CCOCC2)c1)C(=O)Nc1cccc(C)c1 (stereo unspecified),i,70,i,i,i,i
Cc1cccc(NC(=O)CCN2CCN(C/C=C/c3ccccc3)CC2)c1,i,91,i,i,i,i
Cc1ccc(-c2csc3ncnc(N4CCN(Cc5ccccc5)CC4)c23)cc1,i,nt,i,i,i,i
COC1=C(c2ccccc2)C(=O)c2ccccc2C1=O,i,i,i,nt,i,i
C=CCn1c(-c2cccnc2Cl)nc2ccccc21,i,i,i,i,i,i
O=C(NCC(=O)N1CCN(c2ccccn2)CC1)c1ccc(Br)o1,i,nt,i,i,nt,i
